In ChEMBL document CHEMBL5380855, “Acetyl-Click Screening Platform Identifies Small-Molecule Inhibitors of Histone Acetyltransferase 1 (HAT1)” (J Med Chem, 2023):
Calls of active or inactive are those of the source. The calls are words filed in the database; no cut-off is given here.

Key:
[1] = biological target: T1, HAT1/Rbap46 (Homo sapiens) (UniProt Q16576+O14929); experiment: Inhibition of C-terminal FLAG tagged full length human HAT1/Rbap46 transfected in HEK293F cells using histone H4 peptide as substrate and 4-pentynoyl-CoA as cofactor at 100 uM preincubated for 10 mins followed by 4-pentynoyl-CoA addition and measured after 1 hr by amplex red dye based fluorescence analysis relative to control; assay type: cell-based; details: time 70.0 min
[2] = biological target: T1, HAT1/Rbap46 (Homo sapiens); experiment: Inhibition of C-terminal FLAG tagged full length human HAT1/Rbap46 transfected in HEK293F cells using histone H4 peptide as substrate and 4-pentynoyl-CoA as cofactor at 1 to 100 uM preincubated for 10 mins followed by 4-pentynoyl-CoA addition and measured after 1 hr by amplex red dye based fluorescence analysis relative to control; assay type: cell-based; details: dose 1-100 µM, time 70.0 min
[3] = biological target: T1, HAT1/Rbap46 (Homo sapiens); experiment: Inhibition of C-terminal FLAG tagged full length human HAT1/Rbap46 transfected in HEK293F cells using histone H4 peptide as substrate and 4-pentynoyl-CoA as cofactor preincubated for 10 mins followed by 4-pentynoyl-CoA addition and measured after 1 hr by amplex red dye based fluorescence analysis relative to control; assay type: cell-based; parameters: concentration or dose not given beside the values; details: time 70.0 min
HCC1806 [4] = experiment: Cytotoxicity against human HCC1806 cells assessed as inhibition of cell growth incubated for 48 hrs by celltiter blue analysis; assay type: functional, cell-based
HAT1/Rbap46 = HAT1/Rbap46 (Homo sapiens, UniProt O14929+Q16576); experiment: Inhibition of C-terminal FLAG tagged full length human HAT1/Rbap46 transfected in HEK293F cells using histone H4 peptide as substrate and 4-pentynoyl-CoA as cofactor preincubated for 10 mins followed by 4-pentynoyl-CoA addition and measured after 1 hr by amplex red dye based fluorescence analysis; assay type: cell-based
Mus musculus = experiment: In vivo inhibition of HAT-1 in NSG mouse xenografted with human A549 cells assessed as reduction in Histone H4 lysine 12 acetylation in tumor administered as single ip injection and measured after 24 hrs by immunofluorescence analysis; assay type: functional, organism-based; details: dose 25-100 mg/kg
In short: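 A549 tumours were established in NSG mice and given one i.p. dose of vehicle or drug. Tumours were harvested 24 h later and sections immunostained for H4K12Ac. Median nuclear fluorescence was taken from all nuclei in 2 images per group; one-way ANOVA.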

[5] = Cmax in CD1 mouse at 100 mg/kg, ip measured after 72 hrs by LC-MS/MS analysis; assay type: ADME, organism-based; parameters: time 72 hrs, dose 100 mg/kg, route ip; details: in vivo
In short: (§1)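 Mice received one intraperitoneal injection at 100 mg/kg. Plasma concentrations of the drug were followed over time, out to 72 h, and PK parameters were derived from the plasma concentration–time profile.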

[6] = Tmax in CD1 mouse at 100 mg/kg, ip measured after 15 to 4320 mins by LC-MS/MS analysis; assay type: ADME, organism-based; details: in vivo, time 15-4320 min; in short: as §1
[7] = Terminal elimination half life in CD1 mouse at 100 mg/kg, ip measured after 15 to 4320 mins by LC-MS/MS analysis; assay type: ADME, organism-based; details: in vivo, time 15-4320 min, read-out: LambdaZ; in short: as §1
[8] = Cmax in CD1 mouse at 100 mg/kg, ip measured after 1 hr by LC-MS/MS analysis; assay type: ADME, organism-based; parameters: dose 100 mg/kg, time 1 hrs, route ip; details: in vivo; in short: as §1
A549 = experiment: Antitumor activity against human A549 cells xenografted in NSG mouse assessed as reduction in tumor growth at 50 to 100 mg/kg, ip administered once for every 3 days starting from day 13 post tumor implantation by digital caliper method; assay type: functional, organism-based; details: dose 50-100 mg/kg
In short: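 A549 cells were implanted in both flanks of NSG mice and tumours were allowed to establish for 13 days. Vehicle or drug (50 or 100 mg/kg) was then injected i.p. once every third day.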

Homo sapiens = species: Homo sapiens; experiment: Inhibition of FAD-dependent oxidase (unknown origin)
[9] = biological target: Histone acetyltransferase KAT2B (Homo sapiens) (UniProt Q92831); experiment: Inhibition of human pCAF at 100 uM incubated for 20 mins followed by 3H-Acetyl CoA addition and measured after 30 mins; details: time 50.0 min
[10] = AUClast in CD1 mouse at 100 mg/kg, ip measured after 15 to 4320 mins by LC-MS/MS analysis; assay type: ADME, organism-based; parameters: time lower 15 min, dose 100 mg/kg, time upper 4320 min, route ip; details: in vivo; in short: as §1
[11] = Toxicity in mouse assessed as signs of distress at 500 mg/kg, ip administered as single dose; assay type: organism-based; details: in vivo
[12] = biological target: Histone acetyltransferase KAT2A (Homo sapiens) (UniProt Q92830); experiment: Inhibition of human GCN5 at 100 uM incubated for 20 mins followed by 3H-Acetyl CoA addition and measured after 30 mins; details: time 50.0 min
[13] = Toxicity in mouse assessed as drug tolerance up to 250 mg/kg, ip administered as single dose; assay type: organism-based; details: in vivo
[14] = biological target: Histone acetyltransferase KAT5 (Homo sapiens, UniProt Q92993); experiment: Inhibition of human KAT5 incubated for 20 mins followed by 3H-Acetyl CoA addition and measured after 30 mins
[15] = Observed clearance in CD1 mouse at 100 mg/kg, ip measured after 15 to 4320 mins by LC-MS/MS analysis; assay type: ADME, organism-based; details: in vivo, time 15-4320 min; in short: as §1
HCC1806 [16] = experiment: Cytotoxicity against human HCC1806 cells assessed as inhibition of cell growth by resazurin dye based fluorescence analysis; assay type: functional
In short: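 HCC1806 cells were treated across a range of doses. Growth was read by resazurin reduction to resorufin, with fluorescence at 590 nm.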

[17] = Observed apparent volume of distribution during terminal phase in CD1 mouse at 100 mg/kg, ip measured after 15 to 4320 mins by LC-MS/MS analysis; assay type: ADME, organism-based; details: in vivo, time 15-4320 min, read-out: Vz/F; in short: as §1
[18] = biological target: Histone acetyltransferase KAT6B (Homo sapiens, UniProt Q8WYB5); experiment: Inhibition of human MYST4 incubated for 20 mins followed by 3H-Acetyl CoA addition and measured after 30 mins
[19] = biological target: T1, HAT1/Rbap46 (Homo sapiens); experiment: Inhibition of C-terminal FLAG tagged full length human HAT1/Rbap46 transfected in HEK293F cells using histone H4 peptide as substrate and 4-pentynoyl-CoA as cofactor at 10 uM preincubated for 10 mins followed by 4-pentynoyl-CoA addition and measured after 1 to 4 hrs by amplex red dye based fluorescence analysis; assay type: cell-based; details: time 70-250 min

T1 sequence (O14929 2-419 partner limits assumed): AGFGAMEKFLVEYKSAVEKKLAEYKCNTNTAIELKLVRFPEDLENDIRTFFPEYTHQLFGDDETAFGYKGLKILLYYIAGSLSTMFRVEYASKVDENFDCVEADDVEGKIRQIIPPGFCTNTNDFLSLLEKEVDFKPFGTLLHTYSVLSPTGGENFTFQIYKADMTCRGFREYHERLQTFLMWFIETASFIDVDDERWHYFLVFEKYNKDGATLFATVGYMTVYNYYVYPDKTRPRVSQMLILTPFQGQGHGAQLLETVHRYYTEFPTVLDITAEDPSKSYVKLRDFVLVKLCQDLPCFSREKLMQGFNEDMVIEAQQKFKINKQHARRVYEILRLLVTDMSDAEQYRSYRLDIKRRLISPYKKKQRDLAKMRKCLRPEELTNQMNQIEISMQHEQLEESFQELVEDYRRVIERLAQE
T1 sequence (Q16576 2-425 limits assumed): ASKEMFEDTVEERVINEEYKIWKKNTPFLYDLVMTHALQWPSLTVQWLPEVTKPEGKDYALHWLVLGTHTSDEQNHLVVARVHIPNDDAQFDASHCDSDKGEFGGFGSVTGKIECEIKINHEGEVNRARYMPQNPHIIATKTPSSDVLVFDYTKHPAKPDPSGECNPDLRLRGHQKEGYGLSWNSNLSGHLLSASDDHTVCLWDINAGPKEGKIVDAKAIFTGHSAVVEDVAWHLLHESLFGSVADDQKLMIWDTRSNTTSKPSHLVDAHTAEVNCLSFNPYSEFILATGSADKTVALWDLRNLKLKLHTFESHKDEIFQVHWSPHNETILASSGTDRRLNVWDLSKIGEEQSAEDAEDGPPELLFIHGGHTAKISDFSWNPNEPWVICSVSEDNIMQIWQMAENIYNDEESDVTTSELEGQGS
Sequence of HAT1/Rbap46 (Q16576 whole entry): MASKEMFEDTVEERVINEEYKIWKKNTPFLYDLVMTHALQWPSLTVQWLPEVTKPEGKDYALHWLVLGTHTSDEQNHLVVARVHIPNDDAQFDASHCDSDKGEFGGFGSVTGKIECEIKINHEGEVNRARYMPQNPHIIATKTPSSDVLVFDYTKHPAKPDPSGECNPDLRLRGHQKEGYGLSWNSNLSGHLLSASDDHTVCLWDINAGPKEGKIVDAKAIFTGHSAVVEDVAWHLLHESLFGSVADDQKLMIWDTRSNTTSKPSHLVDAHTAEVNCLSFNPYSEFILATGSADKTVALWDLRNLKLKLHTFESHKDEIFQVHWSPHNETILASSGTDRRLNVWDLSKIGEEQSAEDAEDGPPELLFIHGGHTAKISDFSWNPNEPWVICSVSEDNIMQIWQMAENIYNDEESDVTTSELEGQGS
Sequence of HAT1/Rbap46 (O14929 whole entry): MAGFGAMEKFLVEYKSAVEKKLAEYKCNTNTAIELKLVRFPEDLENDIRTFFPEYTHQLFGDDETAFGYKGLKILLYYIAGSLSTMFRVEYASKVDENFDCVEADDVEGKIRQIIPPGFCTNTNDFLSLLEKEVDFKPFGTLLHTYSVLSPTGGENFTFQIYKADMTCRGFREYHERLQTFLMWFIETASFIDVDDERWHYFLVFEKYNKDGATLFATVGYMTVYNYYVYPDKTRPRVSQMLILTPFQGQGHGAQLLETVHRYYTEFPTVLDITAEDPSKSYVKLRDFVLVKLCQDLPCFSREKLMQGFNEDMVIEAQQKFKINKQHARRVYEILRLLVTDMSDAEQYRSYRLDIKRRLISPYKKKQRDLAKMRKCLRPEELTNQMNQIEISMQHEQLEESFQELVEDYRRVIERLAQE
Sequence of Histone acetyltransferase KAT2B (Homo sapiens) (Q92831 whole entry, looked up): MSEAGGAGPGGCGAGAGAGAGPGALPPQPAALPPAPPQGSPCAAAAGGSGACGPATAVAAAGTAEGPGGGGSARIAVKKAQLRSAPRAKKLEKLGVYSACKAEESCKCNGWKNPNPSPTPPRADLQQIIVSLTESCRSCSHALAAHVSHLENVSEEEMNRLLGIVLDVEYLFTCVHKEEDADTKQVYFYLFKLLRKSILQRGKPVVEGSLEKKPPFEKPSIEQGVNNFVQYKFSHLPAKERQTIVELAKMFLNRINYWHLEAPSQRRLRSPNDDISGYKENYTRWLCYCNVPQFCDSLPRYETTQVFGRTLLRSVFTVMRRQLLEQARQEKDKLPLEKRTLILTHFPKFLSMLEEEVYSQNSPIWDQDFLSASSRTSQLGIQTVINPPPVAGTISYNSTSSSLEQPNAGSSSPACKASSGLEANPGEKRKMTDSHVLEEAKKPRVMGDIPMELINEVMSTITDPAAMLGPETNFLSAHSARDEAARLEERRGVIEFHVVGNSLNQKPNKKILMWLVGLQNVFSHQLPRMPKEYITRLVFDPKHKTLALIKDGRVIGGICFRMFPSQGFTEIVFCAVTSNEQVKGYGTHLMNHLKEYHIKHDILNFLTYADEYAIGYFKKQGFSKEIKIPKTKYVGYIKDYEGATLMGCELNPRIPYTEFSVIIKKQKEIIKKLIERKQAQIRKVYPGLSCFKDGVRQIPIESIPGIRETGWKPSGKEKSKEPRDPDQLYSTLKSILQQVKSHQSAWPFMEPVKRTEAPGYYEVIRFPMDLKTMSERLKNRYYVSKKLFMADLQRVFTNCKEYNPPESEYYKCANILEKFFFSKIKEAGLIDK
Sequence of Histone acetyltransferase KAT5 (Q92993 whole entry): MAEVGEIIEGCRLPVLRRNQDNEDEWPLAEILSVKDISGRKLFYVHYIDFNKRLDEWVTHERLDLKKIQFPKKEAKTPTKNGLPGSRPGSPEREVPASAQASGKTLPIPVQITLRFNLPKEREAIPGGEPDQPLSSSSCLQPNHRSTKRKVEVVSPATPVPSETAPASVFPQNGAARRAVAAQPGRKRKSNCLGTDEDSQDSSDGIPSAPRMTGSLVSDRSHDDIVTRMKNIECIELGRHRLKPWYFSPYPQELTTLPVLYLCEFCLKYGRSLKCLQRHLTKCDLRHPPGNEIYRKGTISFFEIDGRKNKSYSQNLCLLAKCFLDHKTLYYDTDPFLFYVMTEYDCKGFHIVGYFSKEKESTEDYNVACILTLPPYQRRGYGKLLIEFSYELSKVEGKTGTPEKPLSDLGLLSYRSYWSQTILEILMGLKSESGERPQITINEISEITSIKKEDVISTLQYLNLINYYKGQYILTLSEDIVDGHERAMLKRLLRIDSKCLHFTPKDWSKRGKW
Sequence of Histone acetyltransferase KAT2A (Homo sapiens) (Q92830 2-837 limits assumed): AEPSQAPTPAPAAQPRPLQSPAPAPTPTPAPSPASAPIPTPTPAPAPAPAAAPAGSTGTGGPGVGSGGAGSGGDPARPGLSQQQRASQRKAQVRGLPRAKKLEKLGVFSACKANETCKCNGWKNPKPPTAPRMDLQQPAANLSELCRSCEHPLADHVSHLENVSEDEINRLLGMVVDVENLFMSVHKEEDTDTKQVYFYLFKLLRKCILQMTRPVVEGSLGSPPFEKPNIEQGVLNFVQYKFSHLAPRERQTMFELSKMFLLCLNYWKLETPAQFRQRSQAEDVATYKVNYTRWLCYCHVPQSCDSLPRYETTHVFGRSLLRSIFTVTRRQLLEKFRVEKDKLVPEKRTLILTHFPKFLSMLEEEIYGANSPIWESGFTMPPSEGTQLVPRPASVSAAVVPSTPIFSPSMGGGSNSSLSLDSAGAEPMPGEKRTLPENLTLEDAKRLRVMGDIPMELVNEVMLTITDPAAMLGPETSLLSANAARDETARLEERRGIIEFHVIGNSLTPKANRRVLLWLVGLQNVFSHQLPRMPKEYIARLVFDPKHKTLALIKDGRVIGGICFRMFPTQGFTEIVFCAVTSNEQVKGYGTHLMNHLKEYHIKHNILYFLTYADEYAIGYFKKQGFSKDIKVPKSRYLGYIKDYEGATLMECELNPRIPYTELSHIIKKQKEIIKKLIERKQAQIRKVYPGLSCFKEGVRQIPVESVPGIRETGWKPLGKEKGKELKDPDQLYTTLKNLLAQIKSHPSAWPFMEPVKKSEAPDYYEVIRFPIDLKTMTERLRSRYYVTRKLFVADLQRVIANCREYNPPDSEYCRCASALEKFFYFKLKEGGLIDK

Cc1cc2nc3[nH]c(=O)[nH]c(=O)c3nc2cc1C
inhibition [1]: 7% | inhibition [2]: inactive

CCc1cc2c(cc1Cl)nc1c(=O)[nH]c(=O)nc-1n2CCOc1ccc(F)cc1
inhibition [1]: 1%

CCc1cc2nc3c(=O)[nH]c(=O)nc-3n(C[C@H](O)[C@H](O)[C@H](O)CO)c2cc1Cl
inhibition [3]: 64% | inhibition [1]: 61%

CCc1cc2c(cc1Cl)nc1c(=O)[nH]c(=O)nc-1n2CCCc1ccc(Br)cc1
inhibition [1]: 9%

CCc1cc2c(cc1Cl)nc1c(=O)[nH]c(=O)nc-1n2CCOc1cccc(C(F)(F)F)c1
inhibition [1]: 11%

CC(=O)OCCn1c2nc(=O)[nH]c(=O)c-2nc2cc(C)c(C)cc21
inhibition [3]: 51%

CCC(=O)Nc1cc2[nH]c3nc(=O)n(Cc4ccccc4)c(=O)c-3nc2cc1C
inhibition [3]: 28%

CCc1cc2c(cc1Cl)nc1c(=O)[nH]c(=O)nc-1n2CCCOc1ccc(-c2ccccc2)cc1
inhibition [1]: 8%

CCc1cc2c(cc1Cl)nc1c(=O)[nH]c(=O)nc-1n2CCOc1ccc(-c2ccccc2)cc1
inhibition [1]: 13%

CCc1cc2c(cc1Cl)nc1c(=O)[nH]c(=O)nc-1n2CCOCC(C)(C)C
inhibition [1]: 40%

O=C1CN2Cc3c(ccc(Cl)c3Cl)N=C2N1
inhibition [1]: -5%

Oc1ccccc1C1=NC2c3ccccc3-c3ccccc3C2N1 (stereo not given)
inhibition [3]: 69%

CCc1cc2c(cc1Cl)nc1c(=O)[nH]c(=O)nc-1n2CCOCc1ccccc1
inhibition [1]: 49%

CCc1cc2c(cc1Cl)nc1c(=O)[nH]c(=O)nc-1n2CCOC(C)=O
inhibition [1]: 49%

Cc1cc2nc3c(=O)[nH]c(=O)nc-3n(C[C@H](O)[C@H](O)[C@H](O)CO)c2cc1N(C)C
inhibition [1]: 7% | inhibition (HCC1806 [4]): Active

CCc1cc2c(cc1Cl)nc1c(=O)[nH]c(=O)nc-1n2CCOCC1CCN(C(=O)OC(C)(C)C)CC1
inhibition [1]: 50%

CCc1cc2c(cc1Cl)nc1c(=O)[nH]c(=O)nc-1n2CCOCc1ccc(-c2ccccc2)cc1
inhibition [1]: 17%

CCc1cc2c(cc1Cl)nc1c(=O)[nH]c(=O)nc-1n2C[C@H](O)[C@H](O)[C@H](O)CO
inhibition [3]: 59% | inhibition [1]: 40%

CCc1cc2c(cc1Cl)nc1c(=O)[nH]c(=O)nc-1n2CC(C)(C)C
inhibition [1]: 62%

CCc1cc2c(cc1Cl)nc1c(=O)[nH]c(=O)nc-1n2CCCc1cc(F)cc(F)c1
inhibition [1]: 15%

Cc1cc2nc3c(=O)[nH]c(=O)nc-3n(C[C@H](O)[C@H](O)[C@H](O)COP(=O)(O)O)c2cc1C
inhibition [2]: inactive

O=C(O)Cc1ccc(/N=N/c2c(O)c(C(=O)O)cc3ccccc23)cc1
inhibition [3]: 72.2%

CC(=O)Nc1cc2[nH]c3nc(=O)n(Cc4ccccc4)c(=O)c-3nc2cc1C
inhibition [3]: 32%

COC1=C(N)C(=O)c2nc(-c3nc(C(=O)O)c(C)c(-c4ccc(OC)c(OC)c4O)c3N)ccc2C1=O
inhibition [3]: 66.3%

CCc1cc2c(cc1Cl)nc1c(=O)[nH]c(=O)nc-1n2CCOc1cc(F)cc(F)c1
inhibition [1]: -1%

CCc1cc2c(cc1Cl)nc1c(=O)[nH]c(=O)nc-1n2CCOc1cccc(F)c1
inhibition [1]: 17%

CCc1cc2c(cc1Cl)nc1c(=O)[nH]c(=O)nc-1n2CCOCC1CCCC1
inhibition [1]: 47%

CCc1cc2c(cc1Cl)nc1c(=O)[nH]c(=O)nc-1n2CCOCc1ccc(C#N)cc1
inhibition [1]: 26%

Cc1cc2cc3c(=O)[nH]c(=O)cc-3n(CC(O)C(O)C(O)CO)c2cc1C (stereo not given)
inhibition [3]: 66.4%

CCc1cc2c(cc1Cl)nc1c(=O)[nH]c(=O)nc-1n2CCOc1ccc(C)cc1
inhibition [1]: 20%

CCc1cc2c(cc1Cl)nc1c(=O)[nH]c(=O)nc-1n2CCOCC1CCNCC1
inhibition [1]: 60%

CCc1cc2c(cc1Cl)nc1c(=O)[nH]c(=O)nc-1n2CCOCc1cccc(C(F)(F)F)c1
inhibition [1]: 23%

CCc1cc2c(cc1Cl)nc1c(=O)[nH]c(=O)nc-1n2CCOc1ccc(Br)cc1
inhibition [1]: 8%

CC(=O)Nc1cc2[nH]c3nc(=O)n(CC4CCCCC4)c(=O)c-3nc2cc1C
inhibition [3]: 25%

CCc1cc2c(cc1Cl)nc1c(=O)[nH]c(=O)nc-1n2CCCOc1cccc(C(F)(F)F)c1
inhibition [1]: 19%

O=c1nc2n(CC(O)C(O)C(O)C(O)CO)c3cc(Cl)c(Cl)cc3nc-2c(=O)[nH]1 (stereo not given)
IC50 (HAT1/Rbap46): 62.6 µM | inhibition [3]: 46% | inhibition [1]: 31%

CCc1cc2c(cc1Cl)nc1c(=O)[nH]c(=O)nc-1n2CCCOc1ccc(C#N)cc1
inhibition [1]: 25%

CCc1cc2c(cc1Cl)nc1c(=O)[nH]c(=O)nc-1n2CCOCc1cccc(F)c1
inhibition [1]: 24%

NC(=S)c1cn([C@@H]2O[C@H](CO)[C@@H](O)[C@H]2O)c2ncnc(N)c12
inhibition [3]: 72.2%

CCc1cc2c(cc1Cl)nc1c(=O)[nH]c(=O)nc-1n2CCO
inhibition [1]: 54%

CCCC(=O)OC[C@@H](OC(=O)CCC)[C@@H](OC(=O)CCC)[C@H](Cn1c2nc(=O)[nH]c(=O)c-2nc2cc(C)c(C)cc21)OC(=O)CCC
IC50 (HAT1/Rbap46): 17 µM

CCc1cc2c(cc1Cl)nc1c(=O)[nH]c(=O)nc-1n2CCOc1ccccn1
inhibition [1]: 55%

CCc1cc2c(cc1Cl)nc1c(=O)[nH]c(=O)nc-1n2CCCOc1ccc(C)cc1
inhibition [1]: 12%

O=c1nc2n(CCN(CO)CO)c3cc(Cl)c(Cl)cc3nc-2c(=O)[nH]1
inhibition [3]: 37% | inhibition [1]: 17%

CCc1cc2c(cc1Cl)nc1c(=O)[nH]c(=O)nc-1n2CCOCC(C)C
inhibition (Mus musculus): Dose-Dependent Effect | Cmax [5]: 2.05 µM | Tmax [6]: 1 h | half-life [7]: 25.4 h | Cmax [8]: 70.1 µM | Activity (A549): Active | inhibition (Homo sapiens): inactive | inhibition [9]: inactive | AUC(0-t) [10]: 641 µM·h | Activity [11]: Toxic | inhibition [12]: inactive | Activity [13]: Non-Toxic | IC50 [14]: > 100 µM | CL/F [15]: 6.2 mL/min/kg | EC50 (HCC1806 [16]): 10.4 µM | Vd/F [17]: 13.6 L/kg | IC50 [18]: > 100 µM

CCc1cc2c(cc1Cl)nc1c(=O)[nH]c(=O)nc-1n2CCOCc1cccc(Br)c1
inhibition [1]: 17%

CC(=O)N[C@@H](CCCCNC(=O)SCCNC(=O)CCNC(=O)[C@H](O)C(C)(C)COP(=O)(O)OP(=O)(O)OC[C@H]1O[C@@H](n2cnc3c(N)ncnc32)[C@H](O)[C@@H]1OP(=O)(O)O)C(N)=O
inhibition [19]: inactive
